# From ChEMBL document CHEMBL5247575 (J Med Chem, 2018)
# Test system: Klebsiella pneumoniae
# Assay: Synergistic antibacterial activity against Klebsiella pneumoniae 11978 producing OXA-48 assessed as cefepime MIC at 4 ug/ml by broth microdilution method
# Type: functional
# Details: dose 4 µg/ml
# Method in brief: (§1)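 Broth microdilution per CLSI guidelines, using custom frozen panels. […] Each partner drug was also tested alone. MICs were run in triplicate and the modal value is reported.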
row,Structure (SMILES),MIC
1,O=C(NNC(=O)[C@@H]1CC[C@@H]2CN1C(=O)N2OS(=O)(=O)O)[C@@H]1CCCNC1 [ZIDEBACTAM],≤ 0.12 µg/mL

# Test system: Escherichia coli
# Assay: Synergistic antibacterial activity against Escherichia coli DH10B transfected with pBC SK (-) PDC-3 assessed as cefepime MIC at 4 ug/ml by broth microdilution method
# Type: functional
# Details: dose 4 µg/ml
# Method in brief: as §1
row,Structure (SMILES),MIC
1,O=C(NNC(=O)[C@@H]1CC[C@@H]2CN1C(=O)N2OS(=O)(=O)O)[C@@H]1CCCNC1 [ZIDEBACTAM],≤ 0.12 µg/mL

# Test system: Acinetobacter baumannii
# Assay: Synergistic antibacterial activity against Acinetobacter baumannii PR363 producing OXA-23 assessed as cefepime MIC at 4 ug/ml by broth microdilution method
# Type: functional
# Details: dose 4 µg/ml
row,Structure (SMILES),MIC
1,O=C(NNC(=O)[C@@H]1CC[C@@H]2CN1C(=O)N2OS(=O)(=O)O)[C@@H]1CCCNC1 [ZIDEBACTAM],8 µg/mL

# Test system: Klebsiella pneumoniae
# Assay: Synergistic antibacterial activity against Klebsiella pneumoniae 901/1860 producing KPC-3 assessed as cefepime MIC at 8 ug/ml by broth microdilution method
# Type: functional
# Details: dose 8 µg/ml
row,Structure (SMILES),MIC
1,O=C(NNC(=O)[C@@H]1CC[C@@H]2CN1C(=O)N2OS(=O)(=O)O)[C@@H]1CCCNC1 [ZIDEBACTAM],≤ 0.12 µg/mL

# Test system: Acinetobacter baumannii
# Assay: Synergistic antibacterial activity against Acinetobacter baumannii PR319 producing OXA-23/24/40 assessed as meropenem MIC at 4 ug/ml by broth microdilution method
# Type: functional
# Details: dose 4 µg/ml
row,Structure (SMILES),MIC
1,O=C(NNC(=O)[C@@H]1CC[C@@H]2CN1C(=O)N2OS(=O)(=O)O)[C@@H]1CCCNC1 [ZIDEBACTAM],> 16 µg/mL

# Test system: Klebsiella pneumoniae
# Assay: Synergistic antibacterial activity against Klebsiella pneumoniae 972/1910 producing KPC-3 assessed as meropenem MIC at 4 ug/ml by broth microdilution method
# Type: functional
# Details: dose 4 µg/ml
row,Structure (SMILES),MIC
1,O=C(NNC(=O)[C@@H]1CC[C@@H]2CN1C(=O)N2OS(=O)(=O)O)[C@@H]1CCCNC1 [ZIDEBACTAM],≤ 0.12 µg/mL

# Test system: Klebsiella pneumoniae
# Assay: Synergistic antibacterial activity against Klebsiella pneumoniae 660/1568 producing KPC-3 assessed as cefepime MIC at 8 ug/ml by broth microdilution method
# Type: functional
# Details: dose 8 µg/ml
# Method in brief: as §1
row,Structure (SMILES),MIC
1,O=C(NNC(=O)[C@@H]1CC[C@@H]2CN1C(=O)N2OS(=O)(=O)O)[C@@H]1CCCNC1 [ZIDEBACTAM],≤ 0.12 µg/mL

# Test system: Klebsiella pneumoniae
# Assay: Synergistic antibacterial activity against Klebsiella pneumoniae CAV 1636 producing OXA-181 assessed as cefepime MIC at 4 ug/ml by broth microdilution method
# Type: functional
# Details: dose 4 µg/ml
row,Structure (SMILES),MIC
1,O=C(NNC(=O)[C@@H]1CC[C@@H]2CN1C(=O)N2OS(=O)(=O)O)[C@@H]1CCCNC1 [ZIDEBACTAM],≤ 0.12 µg/mL

# Test system: Klebsiella pneumoniae
# Assay: Synergistic antibacterial activity against Klebsiella pneumoniae 11978 producing OXA-48 assessed as meropenem MIC at 4 ug/ml by broth microdilution method
# Type: functional
# Details: dose 4 µg/ml
# Method in brief: as §1
row,Structure (SMILES),MIC
1,O=C(NNC(=O)[C@@H]1CC[C@@H]2CN1C(=O)N2OS(=O)(=O)O)[C@@H]1CCCNC1 [ZIDEBACTAM],≤ 0.12 µg/mL

# Test system: Pseudomonas aeruginosa
# Assay: Synergistic antibacterial activity against Pseudomonas aeruginosa 839 assessed as meropenem MIC at 4 ug/ml by broth microdilution method
# Type: functional
# Details: dose 4 µg/ml
row,Structure (SMILES),MIC
1,O=C(NNC(=O)[C@@H]1CC[C@@H]2CN1C(=O)N2OS(=O)(=O)O)[C@@H]1CCCNC1 [ZIDEBACTAM],0.5 µg/mL

# Test system: Bacteria
# Assay: Inhibition of bacteria ADC-7 assessed as half life using nitrocefin as substrate
# Details: not given
row,Structure (SMILES),T1/2
1,O=C(NNC(=O)[C@@H]1CC[C@@H]2CN1C(=O)N2OS(=O)(=O)O)[C@@H]1CCCNC1 [ZIDEBACTAM],11 min

# Test system: Klebsiella pneumoniae
# Assay: Synergistic antibacterial activity against Klebsiella pneumoniae 440/1360 producing KPC-2 assessed as cefepime MIC at 4 ug/ml by broth microdilution method
# Type: functional
# Details: dose 4 µg/ml
# Method in brief: as §1
row,Structure (SMILES),MIC
1,O=C(NNC(=O)[C@@H]1CC[C@@H]2CN1C(=O)N2OS(=O)(=O)O)[C@@H]1CCCNC1 [ZIDEBACTAM],≤ 0.12 µg/mL

# Test system: Klebsiella pneumoniae
# Assay: Synergistic antibacterial activity against Klebsiella pneumoniae 440/1360 producing KPC-2 assessed as meropenem MIC at 4 ug/ml by broth microdilution method
# Type: functional
# Details: dose 4 µg/ml
# Method in brief: as §1
row,Structure (SMILES),MIC
1,O=C(NNC(=O)[C@@H]1CC[C@@H]2CN1C(=O)N2OS(=O)(=O)O)[C@@H]1CCCNC1 [ZIDEBACTAM],≤ 0.12 µg/mL

# Test system: Klebsiella pneumoniae
# Assay: Synergistic antibacterial activity against Klebsiella pneumoniae 1108/1989 producing KPC-3 assessed as meropenem MIC at 4 ug/ml by broth microdilution method
# Type: functional
# Details: dose 4 µg/ml
# Method in brief: as §1
row,Structure (SMILES),MIC
1,O=C(NNC(=O)[C@@H]1CC[C@@H]2CN1C(=O)N2OS(=O)(=O)O)[C@@H]1CCCNC1 [ZIDEBACTAM],≤ 0.12 µg/mL

# Test system: Acinetobacter baumannii
# Assay: Synergistic antibacterial activity against Acinetobacter baumannii PR408 producing OXA-24/40 assessed as cefepime MIC at 8 ug/ml by broth microdilution method
# Type: functional
# Details: dose 8 µg/ml
row,Structure (SMILES),MIC
1,O=C(NNC(=O)[C@@H]1CC[C@@H]2CN1C(=O)N2OS(=O)(=O)O)[C@@H]1CCCNC1 [ZIDEBACTAM],16 µg/mL

# Test system: Acinetobacter baumannii
# Assay: Synergistic antibacterial activity against Acinetobacter baumannii PR420 producing OXA-23/24/40 assessed as meropenem MIC at 8 ug/ml by broth microdilution method
# Type: functional
# Details: dose 8 µg/ml
row,Structure (SMILES),MIC
1,O=C(NNC(=O)[C@@H]1CC[C@@H]2CN1C(=O)N2OS(=O)(=O)O)[C@@H]1CCCNC1 [ZIDEBACTAM],> 16 µg/mL

# Test system: Acinetobacter baumannii
# Assay: Synergistic antibacterial activity against Acinetobacter baumannii PR381 producing OXA-24/40 assessed as meropenem MIC at 8 ug/ml by broth microdilution method
# Type: functional
# Details: dose 8 µg/ml
row,Structure (SMILES),MIC
1,O=C(NNC(=O)[C@@H]1CC[C@@H]2CN1C(=O)N2OS(=O)(=O)O)[C@@H]1CCCNC1 [ZIDEBACTAM],> 16 µg/mL

# Test system: Acinetobacter baumannii
# Assay: Synergistic antibacterial activity against Acinetobacter baumannii PR408 producing OXA-24/40 assessed as cefepime MIC at 4 ug/ml by broth microdilution method
# Type: functional
# Details: dose 4 µg/ml
row,Structure (SMILES),MIC
1,O=C(NNC(=O)[C@@H]1CC[C@@H]2CN1C(=O)N2OS(=O)(=O)O)[C@@H]1CCCNC1 [ZIDEBACTAM],8 µg/mL

# Test system: Klebsiella pneumoniae
# Assay: Synergistic antibacterial activity against Klebsiella pneumoniae 1084/1957 producing KPC-3 assessed as meropenem MIC at 4 ug/ml by broth microdilution method
# Type: functional
# Details: dose 4 µg/ml
# Method in brief: as §1
row,Structure (SMILES),MIC
1,O=C(NNC(=O)[C@@H]1CC[C@@H]2CN1C(=O)N2OS(=O)(=O)O)[C@@H]1CCCNC1 [ZIDEBACTAM],≤ 0.12 µg/mL
